In ChEMBL document CHEMBL5036380, “New Highly Potent NLRP3 Inhibitors: Furanochalcone Velutone F Analogues” (ACS Med Chem Lett, 2022):
Active and inactive are the calls of the source. The calls are words filed in the database; no cut-off is given here.

What was measured:
[1] = Cmax in Sprague-Dawley rat at 30 mg/kg, po measured up to 24 hrs by LC-MS/MS analysis; format: ADME, organism-based; parameters: route oral, dose 30 mg/kg, time <=24; conditions: in vivo
In short: (§1)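 Single doses given intravenously (10 mg/kg) or orally (10, 30, 90 mg/kg); plasma levels quantified by LC/MS/MS at multiple time points. Parameters reported as mean values: AUC0–t, CL, Cmax, T1/2, Tmax, and %F based on AUC.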

[2] = molecular target: NACHT, LRR and PYD domains-containing protein 3 (Homo sapiens) (UniProt Q96P20); assay: Inhibition of NLRP3 in human THP-1cells assessed as increase in thermal stability at 0.5 to 5 uM at 57 deg C measured by cellular thermal shift assay; conditions: dose 0.5-5 µM
[3] = Tmax in Sprague-Dawley rat at 30 mg/kg, po measured up to 24 hrs by LC-MS/MS analysis; format: ADME, organism-based; conditions: in vivo; in short: as §1
THP-1 [4] = assay: Antiinflammatory activity in human THP-1 cells assessed as inhibition of LPS/nigericin-induced IL-1beta secretion in LPS stimulation followed by pretreatment for 40 min before induced with nigericin for 40 min measured by western blot analysis; format: functional, cell-based; conditions: time 80.0 min
In short: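 PMA-differentiated THP-1 cells were primed with LPS, exposed to graded compound doses for 40 min, then given nigericin for 40 min. Supernatants were immunoblotted for IL-1β and caspase-1. Cell extracts were immunoblotted for NLRP3, pro-IL-1β and pro-caspase-1.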

[5] = AUC (0 to t) in Sprague-Dawley rat at 10 mg/kg, iv measured up to 24 hrs by LC-MS/MS analysis; format: ADME, organism-based; parameters: route intravenous, dose 10 mg/kg, time <=24; conditions: in vivo; in short: as §1
THP-1 [6] = assay: Effect on ASC oligomerization in LPS/nigericin stimulated human THP-1 cells assessed as ASC specks in LPS stimulation for 3 hrs followed by pretreatment for 40 min before induced with nigericin for 40 min by ASC and DAPI staining based immunofluorescent microscopy; format: functional, cell-based; conditions: time 80.0 min
In short: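 THP-1 cells were LPS-primed, treated with compound, then activated with nigericin. Endogenous ASC was visualized by immunofluorescence microscopy. The proportion of cells with ASC specks was counted, with NLRP3 KO THP-1 cells as comparison.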

[7] = molecular target: T1, Interferon-inducible protein AIM2 (Homo sapiens) (UniProt O14862); assay: Inhibition of AIM2 inflammasome activation in LPS-induced human THP-1 cells at 3 to 5uM for 40 mins followed by […] stimulation for 6 h by ELISA; format: cell-based
T1 sequence (whole entry): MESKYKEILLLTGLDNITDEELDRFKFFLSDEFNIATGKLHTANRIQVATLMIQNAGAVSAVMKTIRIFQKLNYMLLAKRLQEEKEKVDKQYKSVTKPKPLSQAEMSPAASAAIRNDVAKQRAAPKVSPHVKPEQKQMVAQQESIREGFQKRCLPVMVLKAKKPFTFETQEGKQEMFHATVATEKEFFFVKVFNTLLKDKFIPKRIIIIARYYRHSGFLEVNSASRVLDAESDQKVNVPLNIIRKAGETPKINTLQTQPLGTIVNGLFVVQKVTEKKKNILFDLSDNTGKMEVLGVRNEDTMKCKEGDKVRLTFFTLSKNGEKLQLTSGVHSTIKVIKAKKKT

[8] = molecular target: NLR family CARD domain-containing protein 4 (Homo sapiens) (UniProt Q9NPP4); assay: Inhibition of NLRC4 inflammasome activation in LPS-induced human THP-1 cells at 3 to 5uM for 40 mins followed by flagellin stimulation for 6 h by ELISA; format: cell-based
[9] = Cmax in Sprague-Dawley rat at 10 mg/kg, iv measured up to 24 hrs by LC-MS/MS analysis; format: ADME, organism-based; parameters: route intravenous, dose 10 mg/kg, time <=24; conditions: in vivo; in short: as §1
THP-1 [10] = assay: Effect on NLRP3 expression in LPS-stimulated human THP-1 cells preincubated for 40 mins followed by LPS addition and measured after 3 hrs by Western blot analysis; format: functional, cell-based; conditions: time 220.0 min
In short: (§2)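 THP-1 cells were given compound for 40 min, then primed with LPS for 3 h. Medium supernatant was analysed for TNF-α. Cell extracts were immunoblotted for pro-IL-1β and NLRP3.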

[11] = Cmax in Sprague-Dawley rat at 10 mg/kg, po measured up to 24 hrs by LC-MS/MS analysis; format: ADME, organism-based; parameters: route oral, dose 10 mg/kg, time <=24; conditions: in vivo; in short: as §1
THP-1 [12] = assay: Effect on TNFalpha expression in LPS-stimulated human THP-1 cells preincubated for 40 mins followed by LPS addition and measured after 3 hrs by Western blot analysis; format: functional, cell-based; conditions: time 220.0 min; in short: as §2
[13] = molecular target: NACHT, LRR and PYD domains-containing protein 3 (Homo sapiens) (UniProt Q96P20); assay: Binding affinity to NLRP3 in LPS stimulated human THP-1cells assessed as prevention of pronase-mediated protein degradation at 0.01 to 1mM incubated 50 mins before pronase treatment by label-free DARTS assay
In short: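 Drug affinity responsive target stability: THP-1 lysates were incubated with compound (0.01–1 mM), then digested with pronase. NLRP3 remaining was detected by immunoblot.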

THP-1 [14] = assay: Cytotoxicity against human THP-1 cells assessed as reduction in cell viability at 0.05 to 6.4 uM measured after 90 mins by CCK8 assay; format: cell-based; conditions: thp-1, 1.5 h, dose 0.05-6.4 µM
In short: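 THP-1 cells preincubated with compound (0.05–6.4 μM) for 1.5 h; viability read by CCK8 assay.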

[15] = Oral bioavailability in Sprague-Dawley rat at 90 mg/kg measured up to 24 hrs by LC-MS/MS analysis; format: ADME, organism-based; conditions: in vivo; in short: as §1
[16] = AUC (0 to t) in Sprague-Dawley rat at 90 mg/kg, po measured up to 24 hrs by LC-MS/MS analysis; format: ADME, organism-based; parameters: route oral, dose 90 mg/kg, time <=24; conditions: in vivo; in short: as §1
[17] = AUC (0 to t) in Sprague-Dawley rat at 10 mg/kg, po measured up to 24 hrs by LC-MS/MS analysis; format: ADME, organism-based; parameters: route oral, dose 10 mg/kg, time <=24; conditions: in vivo; in short: as §1
THP-1 [18] = assay: Antiinflammatory activity in human THP-1 cells assessed as inhibition of LPS-induced IL-1beta secretion in LPS stimulation for 3 hrs followed by pretreatment at 2uM for 40 min before induced with nigericin for 40 min measured by ELISA; format: functional; conditions: THP-1, 1.333 h, time 80 min
In short: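 THP-1 cells (2 × 10^5 cells/mL) differentiated with PMA (100 ng/mL) for 24 h. Next day, primed with LPS (1 μg/mL) for 3 h, then compound for 40 min, then nigericin (10 μM) for 40 min. IL-1β in supernatant measured by ELISA; % inhibition as mean ± SD of three independent experiments. The single-concentration screen used 2 μM.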

[19] = molecular target: T1, Interferon-inducible protein AIM2 (Homo sapiens); assay: Inhibition of AIM2 inflammasome activation in LPS-induced human THP-1 cells at 1 uM for 40 mins followed by […] stimulation for 6 h by ELISA; format: cell-based; conditions: time 400.0 min
[20] = Half life in Sprague-Dawley rat at 90 mg/kg, po measured up to 24 hrs by LC-MS/MS analysis; format: ADME, organism-based; conditions: in vivo; in short: as §1
[21] = Clearance in Sprague-Dawley rat at 10 mg/kg, iv measured up to 24 hrs by LC-MS/MS analysis; format: ADME, organism-based; conditions: in vivo; in short: as §1
THP-1 [22] = assay: Effect on NLRP3 expression in LPS-stimulated human THP-1 cells at 1 uM preincubated for 40 mins followed by LPS stimulation and measured after 3 hrs by Western blot analysis; format: functional, cell-based; in short: as §2
[23] = molecular target: NACHT, LRR and PYD domains-containing protein 3 (Homo sapiens) (UniProt Q96P20); assay: Inhibition of NLRP3 in human THP-1cells assessed as increase in thermal stability at 100 uM by cellular thermal shift assay
[24] = Tmax in Sprague-Dawley rat at 90 mg/kg, po measured up to 24 hrs by LC-MS/MS analysis; format: ADME, organism-based; conditions: in vivo; in short: as §1
[25] = Half life in Sprague-Dawley rat at 10 mg/kg, iv measured up to 24 hrs by LC-MS/MS analysis; format: ADME, organism-based; conditions: in vivo; in short: as §1

Sequence of NACHT, LRR and PYD domains-containing protein 3 (Homo sapiens) (Q96P20 whole entry, the tested form may be a part): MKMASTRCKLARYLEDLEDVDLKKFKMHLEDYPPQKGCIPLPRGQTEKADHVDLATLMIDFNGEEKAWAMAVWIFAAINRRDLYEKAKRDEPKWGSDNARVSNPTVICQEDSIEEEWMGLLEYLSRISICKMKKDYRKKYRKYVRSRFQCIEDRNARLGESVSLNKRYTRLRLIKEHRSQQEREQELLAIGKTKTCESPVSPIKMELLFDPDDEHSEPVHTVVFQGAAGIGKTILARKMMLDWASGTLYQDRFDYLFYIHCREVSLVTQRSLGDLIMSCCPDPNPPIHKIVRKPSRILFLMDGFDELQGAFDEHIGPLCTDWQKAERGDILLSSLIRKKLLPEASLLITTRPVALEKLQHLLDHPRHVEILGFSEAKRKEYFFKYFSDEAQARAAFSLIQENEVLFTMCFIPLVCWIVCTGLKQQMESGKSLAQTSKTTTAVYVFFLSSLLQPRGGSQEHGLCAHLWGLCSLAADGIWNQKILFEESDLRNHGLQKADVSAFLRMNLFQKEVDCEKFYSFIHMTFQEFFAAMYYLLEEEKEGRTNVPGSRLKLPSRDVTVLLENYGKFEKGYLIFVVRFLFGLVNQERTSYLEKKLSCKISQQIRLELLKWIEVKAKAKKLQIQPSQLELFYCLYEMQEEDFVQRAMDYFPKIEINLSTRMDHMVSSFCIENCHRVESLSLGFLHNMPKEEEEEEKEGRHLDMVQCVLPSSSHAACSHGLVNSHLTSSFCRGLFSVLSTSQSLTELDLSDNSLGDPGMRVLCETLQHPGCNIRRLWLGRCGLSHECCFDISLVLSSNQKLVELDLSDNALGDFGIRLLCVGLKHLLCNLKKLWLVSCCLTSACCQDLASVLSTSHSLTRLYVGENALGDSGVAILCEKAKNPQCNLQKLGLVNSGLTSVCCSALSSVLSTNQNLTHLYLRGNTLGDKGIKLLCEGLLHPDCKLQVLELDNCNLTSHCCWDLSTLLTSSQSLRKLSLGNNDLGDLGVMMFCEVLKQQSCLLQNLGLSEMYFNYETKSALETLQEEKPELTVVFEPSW
Sequence of NLR family CARD domain-containing protein 4 (Homo sapiens) (Q9NPP4 whole entry, the tested form may be a part): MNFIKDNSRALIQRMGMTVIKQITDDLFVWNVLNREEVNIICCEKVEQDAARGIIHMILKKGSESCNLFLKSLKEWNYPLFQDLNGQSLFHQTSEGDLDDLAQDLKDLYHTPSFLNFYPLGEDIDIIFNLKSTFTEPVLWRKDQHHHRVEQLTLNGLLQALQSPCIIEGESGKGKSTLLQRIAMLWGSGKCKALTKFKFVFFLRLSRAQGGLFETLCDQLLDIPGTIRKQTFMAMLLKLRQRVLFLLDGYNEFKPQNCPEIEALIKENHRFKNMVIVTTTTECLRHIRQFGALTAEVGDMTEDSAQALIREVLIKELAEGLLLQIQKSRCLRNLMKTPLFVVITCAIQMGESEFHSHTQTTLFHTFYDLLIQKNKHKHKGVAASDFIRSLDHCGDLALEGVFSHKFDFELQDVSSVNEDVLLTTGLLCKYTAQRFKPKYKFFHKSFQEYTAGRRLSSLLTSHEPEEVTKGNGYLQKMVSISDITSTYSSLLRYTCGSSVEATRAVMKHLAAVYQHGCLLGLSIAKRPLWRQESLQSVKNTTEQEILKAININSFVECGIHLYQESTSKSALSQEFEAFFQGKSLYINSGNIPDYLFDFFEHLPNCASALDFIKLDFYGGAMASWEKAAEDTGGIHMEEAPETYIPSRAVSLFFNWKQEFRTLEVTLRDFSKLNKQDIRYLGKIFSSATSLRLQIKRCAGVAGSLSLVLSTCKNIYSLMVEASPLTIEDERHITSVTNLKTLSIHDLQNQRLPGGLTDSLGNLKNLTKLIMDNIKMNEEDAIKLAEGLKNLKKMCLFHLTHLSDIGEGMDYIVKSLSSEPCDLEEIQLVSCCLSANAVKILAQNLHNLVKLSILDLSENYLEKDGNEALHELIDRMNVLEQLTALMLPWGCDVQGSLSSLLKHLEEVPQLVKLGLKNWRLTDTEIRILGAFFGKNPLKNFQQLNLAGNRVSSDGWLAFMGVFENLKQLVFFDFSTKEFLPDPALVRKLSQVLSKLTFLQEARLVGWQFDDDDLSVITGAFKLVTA

Cmax [1]: 16.4 ng/mL
inhibition [2]: Dose-Dependent Effect
Tmax [3]: 1.26 h
AUC(0-t) at 24 h [5]: 106 ng·h/mL
inhibition [7]: Dose-Dependent Effect
inhibition [8]: Dose-Dependent Effect
Cmax [9]: 82 ng/mL
Cmax [11]: 3.35 ng/mL
Activity [13]: Dose-Dependent Effect
bioavailability [15]: 2.47%
AUC(0-t) at 24 h [16]: 23.5 ng·h/mL
AUCt [17]: 14.6 ng·h/mL
inhibition [19]: inactive
half-life [20]: 6.08 h
CL [21]: 2229.2 mL/min/kg
inhibition [23]: Active
Tmax [24]: 4.21 h
half-life [25]: 3.13 h
SMILES: COc1cc(/C=C/C(=O)c2ccc(F)cc2)c(OC)cc1Br
Activity (THP-1 [4]): Dose-Dependent Effect
Activity (THP-1 [6]): Active
Activity (THP-1 [10]): inactive
Activity (THP-1 [12]): inactive
Activity (THP-1 [14]): Non-Toxic
inhibition at 2 µM (THP-1 [18]): 108%
Activity (THP-1 [22]): inactive
